Each structure is given as a SMILES string.

For data set [1], the target named is T1, Androgen receptor (Homo sapiens) (UniProt P10275).
T1 sequence (whole entry): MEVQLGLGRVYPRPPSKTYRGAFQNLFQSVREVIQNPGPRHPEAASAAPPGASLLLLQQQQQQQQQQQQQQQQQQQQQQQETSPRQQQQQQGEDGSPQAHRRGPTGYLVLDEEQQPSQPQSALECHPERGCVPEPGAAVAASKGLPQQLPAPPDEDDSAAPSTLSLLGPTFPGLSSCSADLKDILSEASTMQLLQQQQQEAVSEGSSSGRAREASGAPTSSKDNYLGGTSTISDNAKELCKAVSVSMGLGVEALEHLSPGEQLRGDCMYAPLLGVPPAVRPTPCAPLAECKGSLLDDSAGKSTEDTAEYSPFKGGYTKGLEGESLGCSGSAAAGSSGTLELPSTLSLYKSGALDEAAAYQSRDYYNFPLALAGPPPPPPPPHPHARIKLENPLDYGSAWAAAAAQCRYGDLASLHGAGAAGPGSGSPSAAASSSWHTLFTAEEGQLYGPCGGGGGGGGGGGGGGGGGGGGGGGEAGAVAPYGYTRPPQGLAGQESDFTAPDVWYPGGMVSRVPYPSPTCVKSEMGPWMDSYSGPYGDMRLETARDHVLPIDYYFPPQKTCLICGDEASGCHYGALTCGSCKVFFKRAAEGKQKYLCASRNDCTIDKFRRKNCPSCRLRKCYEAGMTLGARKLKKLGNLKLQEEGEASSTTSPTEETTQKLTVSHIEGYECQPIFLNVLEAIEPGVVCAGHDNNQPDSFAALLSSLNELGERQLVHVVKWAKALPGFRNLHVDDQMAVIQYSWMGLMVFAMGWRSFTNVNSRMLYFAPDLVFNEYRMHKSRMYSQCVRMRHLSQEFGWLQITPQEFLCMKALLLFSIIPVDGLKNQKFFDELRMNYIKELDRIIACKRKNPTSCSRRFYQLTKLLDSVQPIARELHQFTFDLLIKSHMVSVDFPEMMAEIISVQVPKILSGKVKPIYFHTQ
Briefly: Induction of androgen receptor degradation in human VCaP cells at 1 uM after 24 hrs by Western blotting analysis relative to control. In kind it is cell-based. The essentials: (§1)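 VCaP cells treated for 24 h at 10, 100 or 1000 nM. AR protein measured by Western blotting.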
(In general: A western blot detects proteins with antibodies after separation by electrophoresis.)

Data set [2] has as its target T1, Androgen receptor (Homo sapiens). Briefly: Induction of androgen receptor degradation in human VCaP cells at 0.01 uM after 24 hrs by Western blotting analysis relative to control. The data set is classed as cell-based. The essentials:
as §1

Data set [3] has the same target. Briefly: Induction of androgen receptor degradation in human VCaP cells at 0.1 uM after 24 hrs by Western blotting analysis relative to control. In kind it is cell-based. The essentials: as §1
Data set [4] is described as follows: Drug concentration in ICR mouse plasma at 10 mg/kg, po measured after 1 hr. The data set is classed as ADME, organism-based. The essentials:
(§2)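 Mice given a single 10 mg/kg dose by oral gavage, 3 mice per time point. Plasma drug levels measured at 1, 3, 6 and 24 h; mean ± SD reported.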

A short description of data set [5]: Drug concentration in ICR mouse plasma at 10 mg/kg, po measured after 6 hrs. The data set is classed as ADME, organism-based. The method in brief:
as §2

A short description of data set [6]: Drug concentration in ICR mouse plasma at 10 mg/kg, po measured after 3 hrs. In kind it is ADME, organism-based. The essentials: as §2

Consider `C[C@H]1CC2(CCN(c3ccc(C(=O)N4CC5(C4)CN(c4ccc6c(c4)C(=O)N(C4CCC(=O)NC4=O)C6=O)C5)cc3)CC2)CN1c1ccc(C#N)c(Cl)c1` (stereo not given in full), for which the Activity in data set [1] is greater than 95%; in data set [2], 79%; in data set [3] it was greater than 95%.

As for `C[C@@H]1CC2(CCN(c3ccc(C(=O)N4CCN(C5CN(c6ccc7c(c6)C(=O)N(C6CCC(=O)NC6=O)C7=O)C5)CC4)cc3)CC2)CN1c1ccc(C#N)c(Cl)c1` (stereo not given in full), the Activity in data set [1] is greater than 95%; in data set [2] it was 66%; in data set [3], 93%.

With `C[C@H]1CC2(CCN(c3ccc(C(=O)N4CCN(C5CCN(c6ccc7c(c6)C(=O)N(C6CCC(=O)NC6=O)C7=O)CC5)CC4)cc3)CC2)CN1c1ccc(C#N)c(Cl)c1` (stereo not given in full), the concentration at 1 h in data set [4] is 238 ng/mL. For the same compound, the Activity in data set [1] is greater than 95%; in data set [2], greater than 90%; in data set [3], greater than 95%. Further, the concentration at 6 h in data set [5] amounted to 104 ng/mL. Also, in data set [6], the concentration at 3 h came out at 208 ng/mL.

As to `C[C@H]1CC2(CCN(c3ccc(C(=O)N4CC(N5CCN(c6ccc7c(c6)C(=O)N(C6CCC(=O)NC6=O)C7=O)CC5)C4)cc3)CC2)CN1c1ccc(C#N)c(Cl)c1` (stereo not given in full), the results for the Activity in data set [1], in data set [2] and in data set [3] were greater than 95%, greater than 90% and greater than 95%, respectively.

Turning to `C[C@H]1CC2(CCN(c3ccc(C(=O)N4CCN(CC5CCN(c6ccc7c(c6)C(=O)N(C6CCC(=O)NC6=O)C7=O)CC5)CC4)cc3)CC2)CN1c1ccc(C#N)c(Cl)c1` (stereo not given in full), the Activity was greater than 95% in data set [1], greater than 90% in data set [2] and greater than 95% in data set [3].

As to `N#Cc1ccc(N2CCC3(CCN(c4ccc(C(=O)N5CCN(CC6CCN(c7ccc8c(c7)C(=O)N(C7CCC(=O)NC7=O)C8=O)CC6)CC5)cc4)CC3)C2)cc1Cl` (stereo not given), the figures for the Activity in data set [1], in data set [2] and in data set [3] were greater than 95%, 24% and 80%, respectively.

With `C[C@H]1CC2(CCN(c3ccc(C(=O)N4C[C@@H]5C[C@H]4CN5C4CN(c5ccc6c(c5)C(=O)N(C5CCC(=O)NC5=O)C6=O)C4)cc3)CC2)CN1c1ccc(C#N)c(Cl)c1` (stereo not given in full), the Activity in data set [1] is greater than 95%; in data set [2], greater than 90%; in data set [3], greater than 95%.

On to `C[C@H]1N(c2ccc(C#N)c(Cl)c2)CCC12CCN(c1ccc(C(=O)N3CCN(C4CN(c5ccc6c(c5)C(=O)N(C5CCC(=O)NC5=O)C6=O)C4)CC3)cc1)CC2` (stereo not given in full), for which the values for the Activity in data set [1], in data set [2] and in data set [3] were 91%, 46% and 68%, respectively.

As for `N#Cc1ccc(N2CCC3(CCN(c4ccc(C(=O)N5CC6(C5)CN(C5CCN(c7ccc8c(c7)C(=O)N(C7CCC(=O)NC7=O)C8=O)CC5)C6)cc4)CC3)C2)cc1Cl` (stereo not given), the results for the Activity in data set [1], in data set [2] and in data set [3] were 73%, less than 5% and 46%, respectively.

Consider `N#Cc1ccc(N2CCC3(CCN(C(=O)c4ccc(N5CCN(C6CCN(c7ccc8c(c7)C(=O)N(C7CCC(=O)NC7=O)C8=O)CC6)CC5)cc4)CC3)C2)cc1Cl` (stereo not given), for which the Activity is 56% in data set [1], less than 5% in data set [2] and 43% in data set [3].

For the compound `C[C@H]1CC2(CCN(c3ccc(C(=O)N4CCN(CC5CN(c6ccc7c(c6)C(=O)N(C6CCC(=O)NC6=O)C7=O)C5)CC4)cc3)CC2)CN1c1ccc(C#N)c(Cl)c1` (stereo not given in full), the Activity in data set [1] was greater than 95%; in data set [2] it was greater than 90%; in data set [3], greater than 95%.

`C[C@H]1CC2(CCN(c3ccc(C(=O)N4CCN(C5CN(c6ccc7c(c6)C(=O)N(C6CCC(=O)NC6=O)C7=O)C5)CC4)cc3)CC2)CN1c1ccc(C#N)c(C(F)F)c1` (stereo not given in full): the Activity in data set [1] is greater than 95%; in data set [2], greater than 90%; in data set [3], greater than 95%.

As for `N#Cc1ccc(N2CCC3(CCN(c4ccc(C(=O)N5CCCN(C6CCN(c7ccc8c(c7)C(=O)N(C7CCC(=O)NC7=O)C8=O)CC6)CCC5)cc4)CC3)C2)cc1Cl` (stereo not given), the Activity in data set [1] is 54%; in data set [2] it was less than 5%; in data set [3], 54%.

Take `C[C@H]1CC2(CCN(c3ccc(C(=O)N4C[C@H]5C[C@@H]4CN5C4CN(c5ccc6c(c5)C(=O)N(C5CCC(=O)NC5=O)C6=O)C4)cc3)CC2)CN1c1ccc(C#N)c(Cl)c1` (stereo not given in full): the Activity in data set [1] was 95%; in data set [2] it was 54%; in data set [3] it was 93%.

Consider `N#Cc1ccc(N2CCC3(CCN(c4ccc(C(=O)N5CCCN(C6CN(c7ccc8c(c7)C(=O)N(C7CCC(=O)NC7=O)C8=O)C6)CC5)cc4)CC3)C2)cc1Cl` (stereo not given), for which the Activity was 87% in data set [1], 39% in data set [2] and 70% in data set [3].

For `N#Cc1ccc(N2CCC3(CCN(c4ccc(C(=O)N5CCCN(C6CCN(c7ccc8c(c7)C(=O)N(C7CCC(=O)NC7=O)C8=O)CC6)CC5)cc4)CC3)C2)cc1Cl` (stereo not given), the Activity in data set [1] was determined as 92%; in data set [2] it was 45%; in data set [3], 80%.

In the case of `N#Cc1ccc(N2CCC3(CCN(c4ccc(C(=O)N5CCN(CC6CN(c7ccc8c(c7)C(=O)N(C7CCC(=O)NC7=O)C8=O)C6)CC5)cc4)CC3)C2)cc1Cl` (stereo not given), the Activity in data set [1] amounted to 85%; in data set [2], 30%; in data set [3] it was 81%.

In the case of `N#Cc1ccc(N2CCC3(CCN(c4ccc(C(=O)N5CCC6(C5)CN(C5CCN(c7ccc8c(c7)C(=O)N(C7CCC(=O)NC7=O)C8=O)CC5)C6)cc4)CC3)C2)cc1Cl` (stereo not given), the figures for the Activity in data set [1], in data set [2] and in data set [3] were 82%, 20% and 60%, respectively.

Turning to `N#Cc1ccc(N2CCC3(CCN(c4ccc(C(=O)N5CCN(C6CN(c7ccc8c(c7)C(=O)N(C7CCC(=O)NC7=O)C8=O)C6)CC5)cc4)CC3)C2)cc1Cl` (stereo not given), the Activity in data set [1] was greater than 95%; in data set [2], 78%; in data set [3] it was greater than 95%.

Take `C[C@H]1CC2(CCN(c3ccc(C(=O)N4CCC(N5CCN(c6ccc7c(c6)C(=O)N(C6CCC(=O)NC6=O)C7=O)CC5)CC4)cc3)CC2)CN1c1ccc(C#N)c(Cl)c1` (stereo not given in full): the Activity in data set [1] is greater than 95%; in data set [2], 78%; in data set [3] it was greater than 95%.

Consider `N#Cc1ccc(N2CCC3(CCN(c4ccc(C(=O)N5CCN(C6CCN(c7ccc8c(c7)C(=O)N(C7CCC(=O)NC7=O)C8=O)CC6)CC5)cc4)CC3)C2)cc1Cl` (stereo not given), for which the Activity turned out to be 95% in data set [1], 24% in data set [2] and 74% in data set [3].

Regarding `N#Cc1ccc(N2CCC3(CCN(c4ccc(C(=O)N5CC6(C5)CN(C5CN(c7ccc8c(c7)C(=O)N(C7CCC(=O)NC7=O)C8=O)C5)C6)cc4)CC3)C2)cc1Cl` (stereo not given), the Activity in data set [1] worked out at 81%; in data set [2], 22%; in data set [3], 62%.

Regarding `N#Cc1ccc(N2CCC3(CCN(c4ccc(C(=O)N5CCC(N6CCN(c7ccc8c(c7)C(=O)N(C7CCC(=O)NC7=O)C8=O)CC6)CC5)cc4)CC3)C2)cc1Cl` (stereo not given), the Activity is greater than 95% in data set [1], 37% in data set [2] and 20% in data set [3].

Take `C[C@@H]1N(c2ccc(C#N)c(Cl)c2)CCC12CCN(c1ccc(C(=O)N3CCN(C4CN(c5ccc6c(c5)C(=O)N(C5CCC(=O)NC5=O)C6=O)C4)CC3)cc1)CC2` (stereo not given in full): the Activity was greater than 95% in data set [1], 84% in data set [2] and greater than 95% in data set [3].

Turning to `C[C@H]1CC2(CCN(c3ccc(C(=O)N4CCN(C5(C#N)CN(c6ccc7c(c6)C(=O)N(C6CCC(=O)NC6=O)C7=O)C5)CC4)cc3)CC2)CN1c1ccc(C#N)c(Cl)c1` (stereo not given in full), the Activity in data set [1] came to 88%; in data set [2] it was 81%; in data set [3] it was 93%.

`C[C@H]1CC2(CCN(c3ccc(C(=O)N4CCC(CN5CCN(c6ccc7c(c6)C(=O)N(C6CCC(=O)NC6=O)C7=O)CC5)CC4)cc3)CC2)CN1c1ccc(C#N)c(Cl)c1` (stereo not given in full): the figures for the Activity in data set [1], in data set [2] and in data set [3] were greater than 95%, 81% and greater than 95%, respectively.

`N#Cc1ccc(N2CCC3(CCN(C(=O)c4ccc(C(=O)N5CCN(CC6CCN(c7ccc8c(c7)C(=O)N(C7CCC(=O)NC7=O)C8=O)CC6)CC5)cc4)CC3)C2)cc1Cl` (stereo not given): the values for the Activity in data set [1], in data set [2] and in data set [3] were 33%, less than 5% and less than 5%, respectively.

Regarding `N#Cc1ccc(N2CCC3(CCN(c4ccc(C(=O)N5CC6CC(C5)CN(C5CCN(c7ccc8c(c7)C(=O)N(C7CCC(=O)NC7=O)C8=O)CC5)C6)cc4)CC3)C2)cc1Cl` (stereo not given), the Activity in data set [1] is 90%; in data set [2] it was 23%; in data set [3], 80%.

Consider `C[C@H]1CC2(CCN(c3ccc(C(=O)N4CCC(C5CN(c6ccc7c(c6)C(=O)N(C6CCC(=O)NC6=O)C7=O)C5)CC4)cc3)CC2)CN1c1ccc(C#N)c(Cl)c1` (stereo not given in full), for which the values for the Activity in data set [1], in data set [2] and in data set [3] were 92%, 12% and 64%, respectively.

The values are drawn from ChEMBL document CHEMBL5331127, “Discovery of ARD-2051 as a Potent and Orally Efficacious Proteolysis Targeting Chimera (PROTAC) Degrader of Androgen Receptor for the Treatment of Advanced Prostate Cancer” (J Med Chem, 2023).
